In brackets after ≈: the same amount, converted by molar mass.
Legend:
NCI-H460 = experiment: Cytotoxicity against human NCI-H460 cells at 10 uM after 48 hrs by WST-1 assay; format: functional
Summary of the method: (§1)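 Cells from ATCC, grown in DMEM with 10% heat-inactivated FBS at 37 °C in humidified 5% CO2. Log-phase cells seeded at 5 × 10^3 cells/well and left to recover overnight, then exposed to varying compound concentrations for 48 h. Controls received medium with 0.2% DMSO vehicle. CCK-8 ([…]) reagent added at 5 µL/well for 2 h, then absorbance read.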

PANC-1 = experiment: Cytotoxicity against human PANC1 cells at 10 uM after 48 hrs by WST-1 assay; format: functional; summary of the method: as §1
Calu-1 = experiment: Cytotoxicity against human Calu1 cells at 10 uM after 48 hrs by WST-1 assay; format: functional
Summary of the method: (§2)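 Cells from ATCC were grown in DMEM with 10% heat-inactivated FBS at 37 °C in 5% CO2. Log-phase cells were seeded at 5 × 10^3 per well and left to recover overnight. They were then exposed to a range of compound concentrations for 48 h, with 0.2% DMSO as the vehicle control. CCK-8 (WST) reagent was added for 2 h and absorbance was measured.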

HCT-116 = experiment: Cytotoxicity against human HCT116 cells at 10 uM after 48 hrs by WST-1 assay; format: functional; summary of the method: as §2
ACHN = experiment: Cytotoxicity against human ACHN cells at 10 uM after 48 hrs by WST-1 assay; format: functional; summary of the method: as §2
[1] = test system: Trichophyton mentagrophytes; experiment: Antifungal activity against Trichophyton mentagrophytes after 3 to 4 days; format: functional
Summary of the method: (§3)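 Compounds were dissolved in DMSO and tested by serial plate dilution. Activity was read as the diameter of the inhibition zone, with ciclopiroxolamine as the reference standard. Penicillium marneffei and Trichophyton mentagrophytes were recultured isolates.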

Aspergillus flavus [2] = experiment: Antifungal activity against Aspergillus flavus NCIM 524 after 3 to 4 days by serial plate dilution method
Aspergillus flavus [3] = experiment: Antifungal activity against Aspergillus flavus NCIM 524 after 3 to 4 days; format: functional
Staphylococcus aureus [4] = experiment: Antibacterial activity against Staphylococcus aureus ATCC 25923 after 24 hrs by disc diffusion method; format: functional
Summary of the method: (§4)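 Disc diffusion susceptibility test. The Klebsiella pneumoniae strain was a recultured isolate, not an ATCC stock.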

Talaromyces marneffei [5] = experiment: Antifungal activity against Penicillium marneffei after 3 to 4 days by disc diffusion method; format: functional
Staphylococcus aureus [6] = experiment: Antibacterial activity against Staphylococcus aureus ATCC 25923 after 24 hrs; format: functional; settings: ATCC 25923, 24 h
Pseudomonas aeruginosa [7] = experiment: Antibacterial activity against Pseudomonas aeruginosa ATCC 27853 after 24 hrs by disc diffusion method; format: functional; summary of the method: as §4
Klebsiella pneumoniae [8] = experiment: Antibacterial activity against Klebsiella pneumoniae after 24 hrs; format: functional
[9] = test system: Trichophyton mentagrophytes; experiment: Antifungal activity against Trichophyton mentagrophytes after 3 to 4 days by disc diffusion method; format: functional
Pseudomonas aeruginosa [10] = experiment: Antibacterial activity against Pseudomonas aeruginosa ATCC 27853 after 24 hrs; format: functional; settings: ATCC 27853, 24 h
Escherichia coli [11] = experiment: Antibacterial activity against Escherichia coli ATCC 25922 after 24 hrs by disc diffusion method; format: functional; summary of the method: as §4
Klebsiella pneumoniae [12] = experiment: Antibacterial activity against Klebsiella pneumoniae after 24 hrs by disc diffusion method; format: functional; summary of the method: as §4
Aspergillus fumigatus [13] = experiment: Antifungal activity against Aspergillus fumigatus NCIM 902 after 3 to 4 days; format: functional; summary of the method: as §3
Talaromyces marneffei [14] = experiment: Antifungal activity against Penicillium marneffei after 3 to 4 days; format: functional
Escherichia coli [15] = experiment: Antibacterial activity against Escherichia coli ATCC 25922 after 24 hrs; format: functional; settings: ATCC 25922, 24 h
Aspergillus fumigatus [16] = experiment: Antifungal activity against Aspergillus fumigatus NCIM 902 after 3 to 4 days by disc diffusion method; format: functional

For `CCOC(=O)CC(=O)c1cnc2ccccc2c1`, which Activity (NCI-H460) is on record?
Its Activity is 20%.

What about the Activity (PANC-1) of the same compound?
The Activity was 26%.

And the Activity (Calu-1)?
Its Activity is 23%.

What about the Activity (HCT-116) of the same compound?
Its Activity is 28%.

What about the Activity (ACHN) of the same compound?
The Activity was 20%.

Which results are given for `CCOC(=O)CC(=O)c1cccc2sc(Br)nc12`?
MIC [1]: 12.5 µg/mL (≈ 38.1 µM); inhibition zone (IZ) (Aspergillus flavus [2]): 19 mm; MIC (Aspergillus flavus [3]): 12.5 µg/mL (≈ 38.1 µM); inhibition zone (IZ) (Staphylococcus aureus [4]): 21 mm; inhibition zone (IZ) (Talaromyces marneffei [5]): 17 mm; Activity (NCI-H460): 14%; MIC (Staphylococcus aureus [6]): 6.25 µg/mL (≈ 19 µM); Activity (PANC-1): 27%; inhibition zone (IZ) (Pseudomonas aeruginosa [7]): 22 mm; Activity (Calu-1): 19%; MIC (Klebsiella pneumoniae [8]): 6.25 µg/mL (≈ 19 µM); inhibition zone (IZ) [9]: 17 mm; Activity (HCT-116): 39%; MIC (Pseudomonas aeruginosa [10]): 6.25 µg/mL (≈ 19 µM); inhibition zone (IZ) (Escherichia coli [11]): 22 mm; inhibition zone (IZ) (Klebsiella pneumoniae [12]): 23 mm; MIC (Aspergillus fumigatus [13]): 12.5 µg/mL (≈ 38.1 µM); MIC (Talaromyces marneffei [14]): 12.5 µg/mL (≈ 38.1 µM); Activity (ACHN): 31%; MIC (Escherichia coli [15]): 6.25 µg/mL (≈ 19 µM); inhibition zone (IZ) (Aspergillus fumigatus [16]): 18 mm

What does the source list for `CCOC(=O)CC(=O)c1sc(Cl)nc1C`?
Activity (NCI-H460): 24%; Activity (PANC-1): 29%; Activity (Calu-1): 32%; Activity (HCT-116): 48%; Activity (ACHN): 37%

What does the source list for `CCOC(=O)CC(=O)c1cnccn1`?
Activity (NCI-H460): 20%; Activity (PANC-1): 27%; Activity (Calu-1): 16%; Activity (HCT-116): 30%; Activity (ACHN): 34%

With `CCOC(=O)CC(=O)c1ccncn1` as the compound, how does the Activity (NCI-H460) read?
Its Activity is 13%.

And the Activity (PANC-1)?
The Activity was 35%.

What about the Activity (Calu-1) of the same compound?
Its Activity is 12%.

And the Activity (HCT-116)?
The Activity was 20%.

What about the Activity (ACHN) of the same compound?
Its Activity is 15%.

How did the MIC [1] turn out when `CCOC(=O)CC(=O)c1nccc2ccccc12` was run?
Its MIC is 12.5 µg/mL (≈ 51.4 µM).

What about the “inhibition zone (IZ)” value (Aspergillus flavus [2]) of the same compound?
Its value is 15 mm.

And the MIC (Aspergillus flavus [3])?
Its MIC is 12.5 µg/mL (≈ 51.4 µM).

What about the “inhibition zone (IZ)” value (Staphylococcus aureus [4]) of the same compound?
Its value is 22 mm.

And the “inhibition zone (IZ)” value (Talaromyces marneffei [5])?
Its value is 18 mm.

And the Activity (NCI-H460)?
Its Activity is 34%.

What about the MIC (Staphylococcus aureus [6]) of the same compound?
Its MIC is 6.25 µg/mL (≈ 25.7 µM).

What about the Activity (PANC-1) of the same compound?
The Activity was 35%.

What about the “inhibition zone (IZ)” value (Pseudomonas aeruginosa [7]) of the same compound?
Its value is 20 mm.

And the Activity (Calu-1)?
Its Activity is 30%.

And the MIC (Klebsiella pneumoniae [8])?
The MIC was 6.25 µg/mL (≈ 25.7 µM).

What about the “inhibition zone (IZ)” value [9] of the same compound?
Its value is 17 mm.

And the Activity (HCT-116)?
Its Activity is 26%.

What about the MIC (Pseudomonas aeruginosa [10]) of the same compound?
Its MIC is 6.25 µg/mL (≈ 25.7 µM).

What about the “inhibition zone (IZ)” value (Escherichia coli [11]) of the same compound?
The value was 19 mm.

And the “inhibition zone (IZ)” value (Klebsiella pneumoniae [12])?
Its value is 22 mm.

And the MIC (Aspergillus fumigatus [13])?
The MIC was 12.5 µg/mL (≈ 51.4 µM).

And the MIC (Talaromyces marneffei [14])?
The MIC was 12.5 µg/mL (≈ 51.4 µM).

And the Activity (ACHN)?
The Activity was 30%.

What about the MIC (Escherichia coli [15]) of the same compound?
Its MIC is 6.25 µg/mL (≈ 25.7 µM).

What about the “inhibition zone (IZ)” value (Aspergillus fumigatus [16]) of the same compound?
The value was 18 mm.

For `CCOC(=O)CC(=O)c1nccn1C`, which Activity (NCI-H460) is on record?
Its Activity is 14%.

And the Activity (PANC-1)?
Its Activity is 35%.

And the Activity (Calu-1)?
The Activity was 30%.

And the Activity (HCT-116)?
Its Activity is 11%.

And the Activity (ACHN)?
The Activity was 30%.

How did the Activity (NCI-H460) turn out when `CCOC(=O)CC(=O)c1cccnc1` was run?
The Activity was 19%.

What about the Activity (PANC-1) of the same compound?
Its Activity is 35%.

What about the Activity (Calu-1) of the same compound?
Its Activity is 30%.

What about the Activity (HCT-116) of the same compound?
Its Activity is 30%.

And the Activity (ACHN)?
Its Activity is 30%.

What does the source list for `CCOC(=O)CC(=O)c1ccncc1`?
Activity (NCI-H460): 10%; Activity (PANC-1): 10%; Activity (Calu-1): 12%; Activity (HCT-116): 39%; Activity (ACHN): 31%

Which Activity (NCI-H460) does the source give for `CCOC(=O)CC(=O)c1cn(C(=O)OC(C)(C)C)c2ccccc12` here?
The Activity was 39%.

And the Activity (PANC-1)?
The Activity was 23%.

And the Activity (Calu-1)?
The Activity was 20%.

And the Activity (HCT-116)?
The Activity was 33%.

And the Activity (ACHN)?
Its Activity is 30%.

Which results are given for `CCOC(=O)CC(=O)c1nccn1CCOC`?
Activity (NCI-H460): 14%; Activity (PANC-1): 26%; Activity (Calu-1): 24%; Activity (HCT-116): 28%; Activity (ACHN): 21%

Which results are given for `CCOC(=O)C(C)C(=O)c1nccc2ccccc12` (stereo not drawn)?
Activity (NCI-H460): 19%; Activity (PANC-1): 30%; Activity (Calu-1): 20%; Activity (HCT-116): 24%; Activity (ACHN): 25%

`CCOC(=O)CC(=O)c1ccccn1` was tested. Which Activity (NCI-H460) did it give?
The Activity was 36%.

What about the Activity (PANC-1) of the same compound?
Its Activity is 27%.

And the Activity (Calu-1)?
The Activity was 22%.

And the Activity (HCT-116)?
Its Activity is 21%.

What about the Activity (ACHN) of the same compound?
The Activity was 25%.

Which MIC [1] does the source give for `Cc1cc(C2CCCCC2)n(O)c(=O)c1.NCCO` [CICLOPIROX OLAMINE] here?
The MIC was 3.12 µg/mL.

What about the “inhibition zone (IZ)” value (Aspergillus flavus [2]) of the same compound?
Its value is 27 mm.

And the MIC (Aspergillus flavus [3])?
Its MIC is 3.12 µg/mL.

And the “inhibition zone (IZ)” value (Talaromyces marneffei [5])?
The value was 23 mm.

What about the “inhibition zone (IZ)” value [9] of the same compound?
The value was 27 mm.

And the MIC (Aspergillus fumigatus [13])?
The MIC was 6.25 µg/mL.

What about the MIC (Talaromyces marneffei [14]) of the same compound?
The MIC was 6.25 µg/mL.

What about the “inhibition zone (IZ)” value (Aspergillus fumigatus [16]) of the same compound?
The value was 26 mm.

Which results are given for `O=C(O)c1cn(C2CC2)c2cc(N3CCNCC3)c(F)cc2c1=O` [CIPROFLOXACIN]?
inhibition zone (IZ) (Staphylococcus aureus [4]): 23 mm; MIC (Staphylococcus aureus [6]): 6.25 µg/mL (≈ 18.9 µM); inhibition zone (IZ) (Pseudomonas aeruginosa [7]): 28 mm; MIC (Klebsiella pneumoniae [8]): 6.25 µg/mL (≈ 18.9 µM); MIC (Pseudomonas aeruginosa [10]): 6.25 µg/mL (≈ 18.9 µM); inhibition zone (IZ) (Escherichia coli [11]): 32 mm; inhibition zone (IZ) (Klebsiella pneumoniae [12]): 23 mm; MIC (Escherichia coli [15]): 6.25 µg/mL (≈ 18.9 µM)

From ChEMBL document CHEMBL2034859, “Simple, fast and efficient synthesis of β-keto esters from the esters of heteroaryl compounds, its antimicrobial study and cytotoxicity towards various cancer cell lines” (Bioorg Med Chem Lett, 2012)
